High-throughput results as filed in PubChem BioAssay.
Shown are actives, neighbours in structure and some others; about 1.6% of the full set was active somewhere.
T cell modulator: T cell immune modulation candidate; 2C CD8+ T cell-vesicle binding, flow cytometry; stronger effect = lower value; response (vesicle binding), % at 7 µM; 0.068% of 330,000 active; AID 2052;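 active = response, share of CD8 T cells binding vesicles, and their 90th percentile fluorescence all below set limits, cut at about 80% in these data, passing the limit was not always enough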;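 note: values below 100% mean blocked vesicle binding to the CD8+ T cells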
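Test system: purified 2C TCR transgenic mouse naive CD8+ T cells. Probe or stimulus: QL9-peptide-loaded Drosophila micro-vesicles bearing Ld, ICAM-1 and B7-1. Incubation: binding step 1.5 h, 37 °C, antibody labelling 20 min, ice. Measured by: flow cytometry of vesicle-bound cells.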
PKA-R1A act: activators of PKA-R1A complex. P00514+P68181. PKA-R1A dissociation, Cy5-IP20 fluorescence polarization; scaled: DMSO 0%, 113 µM cGMP 100%. activation, % at 11.4 µM. 0.083% of 340,000 active;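 active = percent activation above the mean of all tested compounds plus 3 SD, cut at about 19% in these data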;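 note: higher means more PKAc released from R1A so a rise in polarization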
ATG4B inh: blocks human ATG4B protease cleavage of LC3 substrate. Q9Y4P1. ATG4B cleavage of LC3-PLA2, NBD-HPC fluorescence, 1 h. inhibition, % at 8.33 µM. 0.51% of 340,000 active. AID 504462; in the data active = inhibition above about 40%
PfG6PD inh: PfG6PD (Plasmodium falciparum) enzyme inhibition; PfGluPho enzyme, NADPH resazurin-diaphorase fluorescence; inhibition, % at 20 µM; 0.78% of 350,000 active;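 active = inhibition reaching at least a set limit at 20 µM in the primary screen, cut at about 59% in these data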;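 note: 0% = DMSO wells with substrate and 100% = DMSO wells lacking glucose-6-phosphate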
HKDC1 inhibitor: inhibitors of human hexokinase HKDC1 | Q2TB90 | inhibition, % at 20 µM | 0.16% of 340,000 active | recombinant HKDC1, G6PDH/diaphorase resazurin coupled fluorescence;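 active = inhibition above about 35% when tested at 20 µM, limit read from the data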;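 note: plate controls were DMSO wells with enzyme for no effect and DMSO wells lacking enzyme for full effect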
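Material – in-house recombinant HK5 (HKDC1) enzyme · Quantity – HKDC1 at 5 µg/mL · Buffer or medium – pH 8.0 Tris buffer with 10 mM MgCl2 · Reagent – glucose with 1 mM ATP · Dosing – single 20 µM dose · Times – reaction time 90 min, room temperature, protected from light · Technique – resorufin fluorescence at 613 nm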
PKA-R2B act: activators of human PKA-R2B complex. PKA-R2B holoenzyme dissociation, Cy5-IP20 fluorescence polarization; R2B truncated from residue 108, S112A mutant; 0% DMSO only, 100% 113 µM cGMP. activation, % at 11.4 µM. 0.079% of 340,000 active;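 active = activation above a cutoff set at the mean over all compounds plus 3 SD, cut at about 18% in these data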;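 note: higher means more holoenzyme dissociation and a rise in polarization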
Target sequence (P31323 whole entry, looked up, other chains not shown, the tested form may be a part): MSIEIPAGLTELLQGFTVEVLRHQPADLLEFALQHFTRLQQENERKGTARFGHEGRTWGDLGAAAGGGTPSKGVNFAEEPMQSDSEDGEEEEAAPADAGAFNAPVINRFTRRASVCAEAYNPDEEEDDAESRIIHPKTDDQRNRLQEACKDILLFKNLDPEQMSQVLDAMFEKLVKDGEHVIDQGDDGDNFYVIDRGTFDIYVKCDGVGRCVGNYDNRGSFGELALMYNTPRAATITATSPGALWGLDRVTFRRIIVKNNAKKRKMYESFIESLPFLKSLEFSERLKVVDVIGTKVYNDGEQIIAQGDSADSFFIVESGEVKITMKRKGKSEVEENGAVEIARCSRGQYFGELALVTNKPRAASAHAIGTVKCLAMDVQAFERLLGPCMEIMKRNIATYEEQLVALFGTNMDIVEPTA
ATG4B conf: ATG4B (human) inhibition, single-dose confirmed; shares compounds with ATG4B inh; ATG4B protease fluorescent substrate cleavage assay; inhibition, % at 8.33 µM; 92% of 320 active; AID 504757; in the data active = inhibition above about 39%
PLA2 counter: counter-screen for ATG4B inhibitors: human phospholipase A2 | shares compounds with ATG4B inh | purified PLA2, NBD-C6-HPC fluorescence, 45 min | inhibition, % at 8.33 µM | 66% of 1,600 active | AID 588402; in the data active = inhibition above about 50%
Target sequence (P04054 whole entry, looked up): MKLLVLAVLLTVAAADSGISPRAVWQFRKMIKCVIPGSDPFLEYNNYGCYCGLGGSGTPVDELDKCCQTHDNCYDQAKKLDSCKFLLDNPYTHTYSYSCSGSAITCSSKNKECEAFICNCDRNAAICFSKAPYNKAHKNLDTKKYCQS
The depositor's hits bear a star; . = no result given.

SMILES	T cell modulator	PKA-R1A act	ATG4B inh	PfG6PD inh	HKDC1 inhibitor	PKA-R2B act	PLA2 counter	others
N=C1SC(c2ccccc2)C(=O)N1c1ncc(Cc2ccccc2Cl)s1 (stereo not drawn)	174.6	-4.1	79.3*	-17.3	6.9	-6.5	79.8*
CCCCCCCCCCCCCCCCn1cc[n+](C)c1	220.6	-2.6	48.5*	3.1	3.4	-10.1	37.8	ATG4B conf=49.9*
COc1ccc(S(=O)(=O)N(C)C[C@H]2Oc3c(NS(=O)(=O)c4cn(C)cn4)cccc3C(=O)N([C@H](C)CO)C[C@@H]2C)cc1	144.4	-3.0	-13.8	9.7	-5.0	3.5	.
Cc1ccc(S(=O)(=O)C2C(=O)N(C)C3(C)CC2c2ccccc2O3)cc1C (stereo not drawn)	379.7	5.2	79.4*	29.4	-12.5	-2.9	84.8*
C[C@H](CO)NC(=O)c1[nH]cnc1C(=O)Nc1cccc(Cl)c1	.	-10.5	.	-2.0	.	-4.7	.
CCc1nc(SCC(=O)N2CCN(C(=O)c3ccco3)CC2)c2c3c(sc2n1)CCCC3	349.1	14.5	43.7*	7.5	2.9	7.7	64.2*
COc1cccc(OC)c1CNC(=O)CCSCc1ccccc1F	779.1	-9.0	-6.2	-3.1	3.7	-5.6	.
CCN(Cc1ccccc1)c1ccc(N=Nc2nn(C)c(C)c2[N+](=O)[O-])cc1	505.4	5.4	52.7*	29.4	-1.6	-4.2	35.5
O=C(NCC(c1ccco1)N1CCCC1)c1cccc(S(=O)(=O)N2CCOCC2)c1 (stereo not drawn)	292.4	-8.3	4.6	-3.9	-2.3	-5.9	.
CC(=O)N1CCC(C(=O)Nc2cc(S(=O)(=O)N3CCCCC3)ccc2C)CC1	.	-1.6	.	-4.7	.	-7.0	.
CCC(=O)OCc1cc(=O)oc2ccc3ccccc3c12	340.0	4.0	-15.1	0.1	-2.3	8.0	.
CN(c1ccccc1)c1ccc(/C=C(\CCC(=O)O)c2nc3ccccc3s2)cc1[N+](=O)[O-]	283.7	-6.1	46.2*	16.0	19.6	-4.7	41.4	ATG4B conf=69.9*
CCCCCCCCCCCCCCCCCCNc1ccn(C2OC(COP(=O)(O)OCC3OC(n4cc(F)c(=O)[nH]c4=O)CC3O)C(O)C2O)c(=O)n1 (stereo not drawn)	.	4.1	42.2*	-25.4	-8.4	-7.1	40.9	ATG4B conf=52.1*
CCc1cccc(CC)c1NC(=O)COC(=O)c1ccccc1-c1nc2ccccc2s1	412.1	-2.8	66.0*	-9.1	1.2	1.7	73.7*
CCc1oc2ccccc2c1C(=O)c1cc(Br)c(O)c(Br)c1	487.8	3.2	95.5*	-26.0	3.3	-16.5	96.2*
CN1/C(=C\C(=O)CSc2nnc(NCc3ccccc3)s2)C(C)(C)c2ccccc21	84.1	-9.8	42.0*	5.2	-9.5	-2.0	37.5
COc1cc(/C=C2\SC(=Nc3ccccc3)NC2=O)cc(Cl)c1O	520.2	4.4	-6.9	11.7	14.5	2.3	.
CCOC(=O)C1CCN(C(=O)c2ccccc2)c2scc(-c3ccccc3)c2C1=O (stereo not drawn)	.	-0.4	.	7.9	.	-6.5	.
COc1cccc(CNC(=O)CCS(=O)(=O)c2ccc3c(c2)oc(=O)n3C)c1	165.8	-13.6	-0.2	5.2	-4.0	-0.8	.
O=C(CSCc1ccc(Cl)cc1)N/N=C/c1c(Cl)cccc1Cl	499.0	3.7	11.9	7.9	-10.8	1.0	.
Cn1c(N)c(C(=O)CSc2nnc(C3CC3)n2Cc2ccccc2)c(=O)[nH]c1=O	512.0	-1.6	-21.1	24.8	3.2	-1.6	.
CCCc1cc(=O)[nH]c(SCC(=O)N2N=C(c3ccc(Cl)cc3)CC2c2ccco2)n1 (stereo not drawn)	205.0	-8.4	47.6*	-4.4	-2.7	-2.2	39.6	ATG4B conf=73.4*
O=C(Nc1cccc(N=Cc2cc(Cl)cc(Br)c2O)c1)c1ccco1	238.4	3.3	66.2*	13.8	15.1	7.5	56.0*
O=c1c2ccccc2nnn1-c1ccccc1[N+](=O)[O-]	.	6.4	.	5.0	.	-1.2	.
Cc1ccc(-c2n[nH]c(=S)n2C)cc1	.	-4.5	-1.7	17.8	-2.8	-5.4	.
SMILES	T cell modulator	PKA-R1A act	ATG4B inh	PfG6PD inh	HKDC1 inhibitor	PKA-R2B act	PLA2 counter	others
CCOC(=O)CNC1CC(=O)N(c2ccc(Br)cc2)C1=O (stereo not drawn)	110.4	2.0	-4.9	-0.6	1.0	-2.0	.
O=C(CCCn1c(=S)[nH]c2cc3c(cc2c1=O)OCO3)N1CCN(c2ccccc2F)CC1	346.1	0.3	50.6*	20.4	9.7	1.1	53.7*
CCC(=O)N(c1nnc(SC(C)C(=O)Nc2ccc(N3CCOCC3)cc2)s1)C1CC1 (stereo not drawn)	.	0.8	.	15.9	.	-7.0	.
O=C(Nc1cc(Br)c(O)c(Br)c1)c1cccc(NC(=O)c2ccco2)c1	288.5	-3.7	-10.4	4.1	-0.4	-7.0	.
COc1cc(C2Nc3cc(Cl)c(S(N)(=O)=O)cc3S(=O)(=O)N2)ccc1OCc1ccccc1 (stereo not drawn)	309.4	6.4	83.5*	11.1	12.9	6.1	84.9*
Cc1cc(C)c(NC(=O)CNC(=O)[C@@H]2CCCN2C(=O)c2cccs2)c(C)c1	422.4	8.8	-0.5	10.0	-2.1	-0.8	.
O=C(Nc1cccc(N=Cc2cc(Br)cc(Br)c2O)c1)c1ccco1	608.2	-1.4	68.7*	31.6	18.1	-3.0	60.0*
Cc1noc(C)c1COc1ccc(C(=O)N2CCN(S(=O)(=O)c3cccc(F)c3)CC2)cc1	399.0	10.6	-15.8	5.7	-6.9	4.3	.
COc1ccccc1CNS(=O)(=O)c1ccc2c(c1)NC(=O)C(C)S2 (stereo not drawn)	207.1	8.4	-3.4	4.3	-5.6	-2.9	.
O=C(OCc1cn([C@H]2C[C@H](c3ccc(Cl)cc3)N(CC3CCCCC3)C[C@@H]2O)nn1)c1ccccc1	.	-2.0	.	20.4	.	2.5	.
O=C(O)c1cccc(CSc2nc(-c3ccc(Cl)cc3)cc(C(F)(F)F)n2)c1	274.2	-9.6	51.5*	-24.2	0.0	-12.8	45.2	ATG4B conf=62.0*
O=C(/C=C/c1ccc(S(=O)(=O)NCc2ccco2)cc1)NCc1cccc(Cl)c1	307.6	-7.2	52.3*	10.9	-3.5	-4.6	61.9*
Cc1cccc(C(C)C)c1NC(=O)COC(=O)CCN1C(=O)C2CC=CCC2C1=O (stereo not drawn)	490.2	-5.0	2.9	-11.5	4.7	-7.7	.
